Screens deposited in PubChem by several laboratories.
Rows were chosen to be rich in hits. Some 3.8% of all compounds tested hit in one or more screens of this group.
RGS4 pot = RGS4 potentiation or activation; HEK293 M3R/inducible RGS4, carbachol calcium flux Fluo4; stronger effect = lower value; actives 0.92% (n = 310,000); B-score at 10 µM;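 active = B-score of the integrated calcium signal more than 4 SD below the library mean, with starting fluorescence not abnormally high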;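 note: negative B-score means reduced calcium response which marks RGS4 activation or potentiation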
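test system = HEK293 cells with stable M3R and inducible RGS4 | schedule = recording 10 s baseline at 1 Hz, 100 s post-agonist | technique = Fluo4-AM (2 µM) calcium-flux fluorescence, kinetic read | measure = Agonist-evoked peak-minus-minimum fluorescence over baseline, integrated ratio, B score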
MrgX1 antag = human MrgX1 receptor antagonism, primary screen. MRGX1-HEK293 calcium flux, Fluo-4, BAM8-22 antagonism; stronger effect = lower value. B-score at 10 µM. actives 1.3% (n = 310,000). Q96LB2;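 active = calcium-response B-score plate-corrected more than 3 library SD below zero, starting fluorescence within 5 deviations, no agonist response on first addition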;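 note: peak minus trough fluorescence over baseline after final BAM8-22 challenge near maximal dose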
Target sequence (Q96LB2 whole entry, looked up): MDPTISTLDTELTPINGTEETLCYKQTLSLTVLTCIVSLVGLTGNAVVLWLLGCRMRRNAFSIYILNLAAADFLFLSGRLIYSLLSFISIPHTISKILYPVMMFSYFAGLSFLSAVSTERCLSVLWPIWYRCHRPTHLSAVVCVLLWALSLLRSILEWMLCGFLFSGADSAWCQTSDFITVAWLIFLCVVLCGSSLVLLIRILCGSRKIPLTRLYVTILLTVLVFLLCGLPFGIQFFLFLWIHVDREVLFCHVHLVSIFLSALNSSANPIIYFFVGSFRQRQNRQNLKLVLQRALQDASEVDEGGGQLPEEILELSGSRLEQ
RGS4 block = inhibitors of human RGS4 | P49798 | HEK293 M3R/RGS4 inducible, Fluo-4 calcium flux; stronger effect = higher value; triggered by carbachol at its EC20 | AID 463165 | B-score at 10 µM | actives 0.45% (n = 310,000);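 active = B-score, a plate-corrected calcium signal, over three deviations above library mean, with baseline fluorescence within five deviations of library mean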;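 note: RGS4 expression induced by doxycycline in cells with stable M3 receptor; B-score is computed from the integrated fluorescence ratio over baseline after carbachol; higher B-score means a larger calcium signal and so more RGS4 inhibition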
Target sequence (P49798 whole entry, looked up): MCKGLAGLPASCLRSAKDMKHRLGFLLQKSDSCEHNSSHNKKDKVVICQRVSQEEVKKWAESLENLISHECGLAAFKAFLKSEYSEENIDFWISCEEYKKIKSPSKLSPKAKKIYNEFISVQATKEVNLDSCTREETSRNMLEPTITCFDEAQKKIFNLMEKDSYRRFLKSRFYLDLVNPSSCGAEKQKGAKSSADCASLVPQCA
MrgX1 PAM = allosterically activates human MrgX1 receptor signaling. Q96LB2. actives 0.63% (n = 310,000). MrgX1-HEK293, Fluo-4 calcium flux, FDSS; stronger effect = higher value. B-score at 10 µM. AID 588675;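 active = plate-corrected calcium response at least 3 library SD above typical, normal starting fluorescence, not activating the receptor alone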;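 note: compound read alongside a low EC10 to EC30 dose of BAM8-22 agonist; peak minus trough fluorescence over baseline measured at the second addition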
MrgX1 ag = agonists of human MrgX1 receptor; Q96LB2; MrgX1-HEK293 cells, Fluo-4 calcium fluorescence, agonist mode; stronger effect = higher value; B-score at 10 µM; actives 0.44% (n = 310,000);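 active = calcium response B-score plate-corrected fluorescence ratio at least 3 library SD, with starting fluorescence B-score inside 5 SD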
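Test system: Stable human MrgX1 HEK293 cell line | Schedule: Overnight plating before 1 h dye loading | Read-out basis: Baseline-normalised fluorescence change ratio, B-scored | Detection: Kinetic calcium dye fluorescence, Fluo-4 NW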
Lipid droplet = modulators of hepatic lipid droplet formation; inhibition, % at 6.5 µM; AID 1656; AML12 mouse hepatocytes, oleate lipid droplets, BODIPY imaging; actives 0.4% (n = 240,000);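 active = lipid droplet intensity inhibited by at least 50%, with more than 500 cells counted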
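Assay system: AML12 mouse liver cells | Compound: 6.5 µM single-point dosing | Schedule: Overnight exposure | Technique: Fluorescence imaging, 20x objective, two fields per well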
RGS4 inh valid = RGS4 inhibitor validation | HEK293 M3R/RGS4, carbachol calcium Fluo-4 fluorescence; carbachol added at its EC20; 0 = buffer wells, 100 = carbachol control | actives 65% (n = 1,700) | calcium response, % at 10 µM | shares compounds with RGS4 block | AID 492999;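 active = duplicate-averaged calcium response above the buffer-only control mean plus 5 SD of those controls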;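 note: integrated fluorescence ratio F max minus min over baseline F0; higher response in RGS4-induced cells means RGS4 inhibition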
RGS4 uninduced = non-induced cell nonspecific activity of RGS4 inhibitors | shares compounds with RGS4 block | activity (percent), % at 10 µM | HEK293 M3R non-induced, carbachol calcium Fluo-4; submaximal (EC20) carbachol stimulus; buffer wells 0%, carbachol control wells 100% | actives 20% (n = 1,900) | AID 493000; call rule not given here;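 note: RGS4 induction absent so cells express M3R without RGS4; higher means more calcium signal and flags a non-specific hit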
M3R basal Ca ctr = second counter-screen for RGS4 inhibitors: non-induced cells without carbachol; shares compounds with RGS4 block; HEK293 M3R/RGS4 non-induced, Fluo-4 calcium, no carbachol; normalised: buffer wells 0%, carbachol wells 100%; calcium response (agonist-mode artifact), % at 10 µM; actives 22% (n = 1,900); AID 493001;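 active = duplicate-averaged calcium rise in uninduced cells above buffer wells' mean plus 5 SD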
Of the large screens only hits and unclear results are named; the others gave an inactive call (follow-up assays come after a bar, where shown).

Cc1ccc2[nH]c(=O)c(CN(C(=O)c3cccs3)c3ccccc3)cc2c1	none
O=[N+]([O-])/C=C\c1ccc(N2CCOCC2)cc1	RGS4 block 35, MrgX1 ag 41 (no result: Lipid droplet) | RGS4 inh valid 88% | RGS4 uninduced 94% | M3R basal Ca ctr 35%
CCN(CC)CCCN1C=C2C(=O)C(C)(OC(=O)CCc3ccccc3)C(=O)C=C2C=C1c1ccc(C#N)cc1 (stereo not drawn)	none
CCCC(=O)Nc1ccc(C=C(C(C)=O)C(C)=O)cc1	RGS4 block 16 | RGS4 inh valid 32% | RGS4 uninduced 30% | M3R basal Ca ctr inactive
CN(C)c1ccc(NC(=S)NC23CC4CC(CC(C4)C2)C3)cc1	none
CNc1nc(N)c([N+](=O)[O-])c(NC2CCCCC2)n1	RGS4 block 6 | RGS4 inh valid 32% | RGS4 uninduced 39% | M3R basal Ca ctr inactive
Cc1ccc(/C=C2/NC(=O)N(Cc3ccccc3)C2=O)o1	RGS4 block 5.04 (no result: Lipid droplet) | RGS4 inh valid inactive | RGS4 uninduced inactive | M3R basal Ca ctr 35.5%
CNc1nc(N)c([N+](=O)[O-])c(Nc2cccc(Cl)c2)n1	RGS4 block 15 | RGS4 inh valid 10% | RGS4 uninduced 34% | M3R basal Ca ctr 10%
CCOC(=O)c1c(SC)[nH]c2c(Cl)cccc2c1=O	none (no result: Lipid droplet)
CCOC(=O)c1c(C)oc2c1cc(NS(=O)(=O)c1ccc(C(=O)O)cc1)c1ccccc12	none | RGS4 uninduced inactive | M3R basal Ca ctr inactive
O=C(NC1CCSc2ccccc21)c1cccc([N+](=O)[O-])c1 (stereo not drawn)	none
O=S(=O)(c1ccccc1)N1N=C(c2ccc(O)cc2)CC1c1ccco1 (stereo not drawn)	none
Cc1c(C(=O)NCc2ccco2)oc2ccccc12	none
CCOc1ccc(NCc2nnc(SCC(=O)Nc3cc(C)on3)n2-c2ccc(OC)cc2)cc1	RGS4 block 7 (no result: Lipid droplet) | RGS4 inh valid inactive | RGS4 uninduced inactive | M3R basal Ca ctr inactive
COc1cccc(-c2nnc(NC(=O)c3ccc(S(=O)(=O)N4CCOCC4)cc3)o2)c1	none (no result: Lipid droplet)
CC(=O)N1CN(Cc2ccccn2)Cc2c1sc1c2CCCC1	none
COc1ccc(N2CCc3c(C)nc4c(OC)cccc4c32)cc1	none
CCN(CC)CCN(C(=O)c1ccc2c(c1)CCCC2)c1nc2ccc(OC)cc2s1	none | RGS4 inh valid inactive | RGS4 uninduced inactive | M3R basal Ca ctr inactive
CCN(CC)CCCNC(=S)N(CCO)Cc1cc2cc3c(cc2[nH]c1=O)OCCO3	none | RGS4 inh valid inactive | RGS4 uninduced inactive | M3R basal Ca ctr inactive
O=C(O)CSc1nc(-c2ccccc2)nc2c1oc1ccccc12	none (no result: Lipid droplet) | RGS4 inh valid inactive | RGS4 uninduced inactive | M3R basal Ca ctr inactive
C=C(C)C(=O)Nc1cccc(C2=NOC3(C2)C[C@H](C(N)=O)N(C(=O)COc2ccc(Cl)cc2)C3)c1 (stereo partly drawn)	none
CCNc1nc(NC(C)C)nc(ON=C(C)C)n1	none
CC1=NN(Cc2ccccc2)C(=O)C1C(c1ccccc1)C(C#N)C#N (stereo not drawn)	none (no result: Lipid droplet) | RGS4 inh valid inactive | RGS4 uninduced inactive | M3R basal Ca ctr inactive
O=C(CNc1ccc(Br)cc1)c1ccc(O)cc1	RGS4 block 9.6 | RGS4 inh valid 22% | RGS4 uninduced inactive | M3R basal Ca ctr inactive
N#C/C(=C(/O)c1ccc(Cl)c([N+](=O)[O-])c1)c1nc2ccccc2[nH]1	none
